Compound activity from PubChem BioAssay.
Diaph inh CS: diaphorase inhibitors and chemical oxidizers, primary screen, counter-screen for diaphorase-coupled primary assays, biochemical, uHTS, resorufin fluorescence; inhibition, % at 20 µM; diaphorase resazurin-to-resorufin fluorescence, NADH, 16 min; bacterial (C. kluyveri) enzyme, not human; 190,000 tested, 0.69% active;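 active = primary screen inhibition at 20 µM above a set limit, cut at about 50% in these data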;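 also: plate controls were DMSO with full reaction for no effect and wells lacking NADH for full effect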
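Test system: diaphorase enzyme from Clostridium kluyveri; amount: diaphorase at 0.14 U/mL in enzyme working solution; detection: fluorescence of resorufin formed from resazurin, Ex 544/Em 590 nm; times: reaction incubation of 16 min at room temperature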
FLuc stim CS: FLuc activators, initial screening, artefact control for FLuc-dependent activation tests, biochemical, ATPlite luminescence; activation factor at 10 µM; ATPlite luciferase biochemical, 10 min; 0 = ATP-free wells, 1 = DMSO control; Luciferin 4-monooxygenase (Photinus pyralis), P08659; 200,000 tested, under 10 active; AID 1027, 2008;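 active = luciferase activation factor, scaled between plate controls, of at least 2 with compound at 10 µM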
Target sequence (P08659 whole entry, looked up): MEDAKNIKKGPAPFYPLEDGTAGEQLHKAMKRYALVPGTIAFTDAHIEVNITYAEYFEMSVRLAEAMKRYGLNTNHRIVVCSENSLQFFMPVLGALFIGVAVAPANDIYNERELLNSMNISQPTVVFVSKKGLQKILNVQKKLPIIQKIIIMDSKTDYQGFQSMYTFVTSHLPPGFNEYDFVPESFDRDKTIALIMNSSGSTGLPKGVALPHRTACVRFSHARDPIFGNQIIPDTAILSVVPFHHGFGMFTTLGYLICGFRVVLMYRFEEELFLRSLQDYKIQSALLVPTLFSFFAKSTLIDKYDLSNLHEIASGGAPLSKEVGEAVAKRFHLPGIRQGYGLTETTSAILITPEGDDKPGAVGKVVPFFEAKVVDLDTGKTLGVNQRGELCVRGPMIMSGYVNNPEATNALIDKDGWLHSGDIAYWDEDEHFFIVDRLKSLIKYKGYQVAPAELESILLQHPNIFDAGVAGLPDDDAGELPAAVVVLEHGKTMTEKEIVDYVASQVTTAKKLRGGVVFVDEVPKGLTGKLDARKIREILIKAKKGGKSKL
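test system = cell-free luciferase reagent | medium = PBS as buffer for the ATP substrate | dosing = test compounds dosed from 2 mM stocks in 100% DMSO | incubation = 10 min at ambient temperature | detection = luminescence measurement of luciferase light output | benchmarks = low control with PBS replacing ATP, high control enzyme plus ATP without compound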
G6PDH CS: L. mesenteroides G6PDH inhibitors, counter-screen for G6PDH-coupled screening assays, biochemical, Leuconostoc mesenteroides enzyme. Purified L. mesenteroides G6PDH, diaphorase/resazurin coupled fluorescence, 45 min. glucose-6-phosphate dehydrogenase [Leuconostoc mesenteroides]. inhibition, % at 5 µM. 200,000 tested, 0.12% active; in the data active = inhibition above about 50%
Diaphorase act: compounds boosting diaphorase resazurin reduction – biochemical, uHTS, resorufin fluorescence, counter-screen for diaphorase-coupled primary assays, primary screen; Diaphorase/resazurin coupled assay, 16 min; active compounds read high; 1 = vehicle wells, 0 = NADH-free wells; activation factor at 20 µM; 190,000 tested, 0.005% active; AID 1229, 2008;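 active = diaphorase activity raised at least twofold by the compound at 20 µM; inactive = activation factor below 2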
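System – purified diaphorase enzyme from Clostridium kluyveri · Input – enzyme 0.07 U/mL final · Also added – final NADH 0.114 mM, resazurin 0.1 mM · Measured by – fluorescence of resorufin, 544 nm excitation, 590 nm emission · Timing – 16 min enzyme reaction, ambient temperature · Measure – resorufin increase flagging diaphorase activators or reducers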
FLuc inhib CS: firefly luciferase enzyme inhibitors, primary screen, artefact control for luciferase-based inhibitor screens, biochemical, luminescence, ATPLite. Luciferin 4-monooxygenase (Photinus pyralis), P08659. 10 min. inhibition, % at 10 µM. 200,000 tested, 1.5% active. AID 1006, 2008;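 active = inhibition above about 50% when tested at 10 µM, limit read from the data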
* = called active by the depositor. The list is not random: actives were taken first. Their share in the collection is about 2.3%.

SMILES	Diaph inh CS	FLuc stim CS	G6PDH CS	Diaphorase act	FLuc inhib CS
Nc1ccc(-c2nc3ccc([N+](=O)[O-])cc3[nH]2)cc1	7	1.1	-19	0.9	-9
CC(=O)Nc1ccc2nc(-c3ccco3)[nH]c2c1	9	0.7	2	0.9	34
Cn1cc([N+](=O)[O-])c(C(=O)Nc2cc(Oc3cccnc3)cc([N+](=O)[O-])c2)n1	17	1.1	-2	0.8	-9
Cc1nc2cc(-c3ccccc3)sc2c(=O)n1N	-6	0.1	6	1.1	89*
Cn1c(O)c(N=NC(=O)c2ccco2)c2ccccc21	9	0.4	11	0.9	64*
Nc1nc(-c2nc3ccccc3[nH]2)cs1	8	0.4	-6	0.9	63*
CCC(=O)Nc1cccc(NC(=O)c2cc3ccccc3o2)c1	9	0.5	-4	0.9	54*
O=c1c2cn[nH]c2[nH]c(=S)n1-c1ccccc1	61*	1.1	7	0.4	-6
COc1ccc(NC(=O)NC23CC4(C)CC(C)(CC(C)(C4)C2)C3)cc1OC	12	1	-9	0.9	-4
CCOC(=O)c1sc(=NC(=O)c2ccccc2)n(C)c1C	7	0.3	4	0.9	68*
c1ccc2nc(-c3nc4ccccc4o3)ccc2c1	13	0.1	8	0.9	88*
O=C1c2cccc3c(N4CCCCC4)ccc(c23)C(=O)N1c1cccc(O)c1	60*	1.1	8	0.4	-8
Cc1ccc(NC(=O)C2c3ccccc3Oc3ccccc32)c(C)c1	4	1.1	-2	1	-6
COc1cc(C(=O)Oc2c(CN3CCOCC3)cc(Cl)c3cccnc23)cc(OC)c1OC	58*	1.1	38	0.4	-6
Cc1ccc(CC(=O)NC2CCSC2=O)cc1 (configuration not stated)	-11	1.1	5	1.1	-5
COc1ccc2c(c1OC)C(=O)N1c3cccc(Cl)c3C(=O)OC21 (configuration not stated)	-5	1	1	1	4
COCc1cc(=O)[nH]c2cc(NC(=O)C3CC3)c(C)cc12	-5	1	1	1	-3
Cc1ccc(NC(=O)c2noc3c2CCc2ccccc2-3)cc1	18	1	-4	0.8	5
CCOc1ccc(C(=O)N(c2ccccn2)C2CCCCC2)cc1	8	1.1	-1	0.9	-6
Cc1cccc(NC(=O)c2snc3c(=O)[nH]cnc23)c1	20	1.1	0	0.8	-8
COc1cccc(NC(=O)Nc2nccc(C)n2)c1	4	0.2	-5	1	82*
COCCCNC(=O)c1cccn2c(=O)c3cc4ccccc4cc3nc12	15	0.9	28	0.9	6
Oc1ccccc1CNc1cccc2cccnc12	66*	1	52*	0.3	-2
Cc1cccc(/C=N/n2c(-c3ccncc3)n[nH]c2=S)c1	38	1	10	0.6	-4
CCOC(=O)C1=C(O)/C(=C\c2ccc(CNS(=O)(=O)c3ccc(Br)cc3)o2)N=C1C	52*	1.1	-4	0.5	-6
COc1cccc(NC(=O)c2ccc(CN3CCOCC3)cc2)c1	8	0.5	0	0.9	51*
C=CCn1c2ccccc2c2nnc(SCN3C(=O)c4ccccc4C3=O)nc21	20	1.1	6	0.8	-6
